The list is not random: actives were taken first. Their share in the collection is about 9.6%.
TNAP inh no acc = human TNAP enzyme inhibitors, primary screen, biochemical, luminescent, no phosphate acceptor, uHTS. Alkaline phosphatase, tissue-nonspecific isozyme (Homo sapiens), P05186. purified TNAP, CDP-star luminescence, 30 min. inhibition, % at 20 µM. 200,000 tested, 0.26% active. AID 1012, 2008;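 active = tissue-nonspecific alkaline phosphatase inhibition above about 50% at 20 µM in the single-dose screen, limit read from the data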;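 also: 0% = DMSO negative control and 100% = EDTA positive control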
Target sequence (P05186 whole entry, looked up): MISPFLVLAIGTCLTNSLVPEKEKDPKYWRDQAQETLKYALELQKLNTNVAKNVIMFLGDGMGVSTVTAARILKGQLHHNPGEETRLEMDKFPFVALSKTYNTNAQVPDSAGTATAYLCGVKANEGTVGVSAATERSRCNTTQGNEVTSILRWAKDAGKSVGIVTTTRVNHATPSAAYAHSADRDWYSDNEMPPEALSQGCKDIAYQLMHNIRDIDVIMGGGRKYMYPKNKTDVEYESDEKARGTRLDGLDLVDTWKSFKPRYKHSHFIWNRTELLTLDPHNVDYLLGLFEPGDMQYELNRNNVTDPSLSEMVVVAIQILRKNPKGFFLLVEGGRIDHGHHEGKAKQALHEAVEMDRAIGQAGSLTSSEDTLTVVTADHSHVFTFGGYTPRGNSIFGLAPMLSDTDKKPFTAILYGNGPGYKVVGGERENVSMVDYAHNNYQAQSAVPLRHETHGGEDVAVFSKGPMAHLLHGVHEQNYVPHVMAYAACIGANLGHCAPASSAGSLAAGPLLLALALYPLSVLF
Lmaj promast = Leishmania major promastigote growth inhibition, primary screen. Leishmania major promastigotes, resazurin fluorescence viability. inhibition, % at 10 µM. 200,000 tested, 9% active. AID 1063, 2008; in the data active = inhibition above about 50%;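 also: promastigotes grown with compound for 44 hours at 28 °C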
HCT116 PTEN-null = growth suppression of PTEN-null HCT116, primary screen, cell-based, CellTiter-Glo | 140,000 tested, 1.2% active | AID 827, 2007 | viability, % at 10 µM | HCT116 PTEN-null viability, 60 h; active compounds read low;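 active = viability at or below a set limit, 4 SD under the median of all tested compounds, cut at about 3.7% in these data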;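 also: PTEN knockout HCT116 line with beta catenin targeted HCT116 as companion control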
TNAP inh hiacc = human TNAP enzyme inhibitors, primary screen, biochemical, luminescent, high phosphate acceptor level, uHTS. 200,000 tested, 0.03% active. purified TNAP, CDP-star luminescence, 1 M DEA. Alkaline phosphatase, tissue-nonspecific isozyme (Homo sapiens), P05186. inhibition, % at 20 µM;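 active = over 50% inhibition of tissue-nonspecific alkaline phosphatase at 20 µM in the single-dose screen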;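 also: plate controls were DMSO wells for no effect and EDTA-quenched wells as full inhibition for full effect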
HCT116 bCat-KO = primary screen for growth suppressors in beta-catenin knockout HCT116 cells (colon tumor, human); HCT116 beta-catenin knockout viability, CellTiter-Glo, 60 h; active compounds read low; viability, % at 10 µM; 140,000 tested, 1.5% active; AID 818, 2007;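 active = viability at or under a set limit, the compound median less 4 SD, cut at about 6% in these data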;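 also: 0% = Hyamine 1622 control at 20 µM and 100% = untreated cell control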
TNAP act hi DEA = TNAP activators at high phosphate acceptor level, primary screen, biochemical, luminescence, uHTS. purified TNAP, CDP-star luminescence, 1 M DEA, 30 min; active compounds read high; 0 = EDTA background, 1 = DMSO-only activity. activation factor at 20 µM. 200,000 tested, under 10 active. AID 1136, 2008;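 active = activation factor at least 2 at 20 µM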
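Test system – human TNAP · Doses – 20 µM single point · Incubation – 30 min, room temperature · Signal – luminescent substrate turnover signal · Read-out basis – activation factor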
An asterisk follows results filed as active.

Screening CCCN(CCC)C(=O)Cn1c(=O)c2ccccc2n2c(=S)sc(-c3ccccc3C)c12 returned TNAP inh no acc -1, Lmaj promast 98*, HCT116 PTEN-null 46, TNAP inh hiacc -1, HCT116 bCat-KO 51 and TNAP act hi DEA 1.
COc1ccccc1N(C(=O)c1cncc(Br)c1)c1nc(-c2ccc(C)cc2)cs1 was read as TNAP inh no acc 0, Lmaj promast 12, HCT116 PTEN-null 74, TNAP inh hiacc 7, HCT116 bCat-KO 74 and TNAP act hi DEA 0.9.
`Cc1ccc(Nc2nnc(C(C)(C)C)c(=O)n2N)cc1` gave TNAP inh no acc -4, Lmaj promast -6, HCT116 PTEN-null 102, TNAP inh hiacc 1, HCT116 bCat-KO 94 and TNAP act hi DEA 1.
`CSc1cccc(CN2CCC(CO)(Cc3ccccc3)CC2)c1` gave TNAP inh no acc -3, Lmaj promast 88*, TNAP inh hiacc -1 and TNAP act hi DEA 1.
`CCn1cnc2scc(-c3ccccc3)c2c1=O` gave TNAP inh no acc -3, Lmaj promast -2, HCT116 PTEN-null 95, TNAP inh hiacc -6, HCT116 bCat-KO 99 and TNAP act hi DEA 1.1.
CC(NS(=O)(=O)/C=C/c1ccccc1)C(=O)NCCc1ccc(S(N)(=O)=O)cc1 (stereo unspecified) was read as TNAP inh no acc 33, Lmaj promast -1, TNAP inh hiacc 2 and TNAP act hi DEA 1.
O=C(NC(C(=O)N/N=C/c1ccccc1)c1n[nH]c(=O)c2ccccc12)c1ccccc1 (stereo unspecified) was read as TNAP inh no acc -7, Lmaj promast 10, HCT116 PTEN-null 98, TNAP inh hiacc -3, HCT116 bCat-KO 105 and TNAP act hi DEA 1.
`CC(=O)C(Cc1cccc(F)c1)(Cc1cccc(F)c1)C(C)=O` gave TNAP inh no acc -14, Lmaj promast -9, TNAP inh hiacc -4 and TNAP act hi DEA 1.
Screening O=S(=O)(c1ccc(NC(=S)NN=C(Cc2ccccc2)Cc2ccccc2)cc1)N1CCOCC1 returned TNAP inh no acc -11, Lmaj promast 92*, TNAP inh hiacc -5 and TNAP act hi DEA 1.
Screening CCOc1cc(/C=C/c2nc3cc(C)c(C)cc3s2)ccc1OCC(=O)N1CCOCC1 returned TNAP inh no acc -11, Lmaj promast 86*, HCT116 PTEN-null 98, TNAP inh hiacc -6, HCT116 bCat-KO 92 and TNAP act hi DEA 1.1.
Screening Clc1ccc(OCCN2CCOCC2)cc1Cl returned TNAP inh no acc 9, Lmaj promast 86*, HCT116 PTEN-null 103, TNAP inh hiacc 2, HCT116 bCat-KO 97 and TNAP act hi DEA 1.
For CCn1cc(CNC(=O)/C=C/c2ccc([N+](=O)[O-])cc2)cn1 the results were TNAP inh no acc -4, Lmaj promast -1, HCT116 PTEN-null 91, TNAP inh hiacc 1, HCT116 bCat-KO 87 and TNAP act hi DEA 1.
For O=C(NCC1OCCc2ccccc21)c1ccc(NC(=O)c2ccc(Cl)cc2Cl)cc1 (stereo unspecified) the results were TNAP inh no acc -9, Lmaj promast -11, HCT116 PTEN-null 1.9*, TNAP inh hiacc -2, HCT116 bCat-KO 4.9* and TNAP act hi DEA 1.
`Cc1nn(Cc2c(F)c(F)c(F)c(F)c2F)c(C)c1NC(=O)c1ccc(COc2ccc(F)cc2)o1` gave TNAP inh no acc 0, Lmaj promast 8, HCT116 PTEN-null 60, TNAP inh hiacc -1, HCT116 bCat-KO 63 and TNAP act hi DEA 1.
For COc1ccc(-c2cn3cc(C(=O)NN)ccc3n2)cc1 the results were TNAP inh no acc -11, Lmaj promast 2, TNAP inh hiacc -11 and TNAP act hi DEA 1.1.
For COc1ccc(C(=O)ON=C2C=C(C)C(=O)C(C)=C2)cc1 the results were TNAP inh no acc -7, Lmaj promast 100*, TNAP inh hiacc 2 and TNAP act hi DEA 1.
`CC(/C=N/NC(=O)c1nn(C)c(C)c1Br)=C\c1ccccc1` gave TNAP inh no acc -9, Lmaj promast -5, HCT116 PTEN-null 99, TNAP inh hiacc -5, HCT116 bCat-KO 92 and TNAP act hi DEA 1.1.
`O=C(N/N=C/c1ccc(Cl)cc1)C(=O)N1CCCCCC1` gave TNAP inh no acc -2, Lmaj promast 18, TNAP inh hiacc 0 and TNAP act hi DEA 1.
`Cc1ccc(NC(=S)N(CCCN2CCOCC2)Cc2cccs2)c(C)c1` gave TNAP inh no acc -3, Lmaj promast 69*, HCT116 PTEN-null 90, TNAP inh hiacc -3, HCT116 bCat-KO 86 and TNAP act hi DEA 1.
Screening CCOC(=O)c1cnc(SCC(=O)Nc2cc(OC)cc(OC)c2)nc1N returned TNAP inh no acc -9, Lmaj promast 3, HCT116 PTEN-null 85, TNAP inh hiacc -6, HCT116 bCat-KO 80 and TNAP act hi DEA 1.1.
For Cc1cc(C(=O)CSc2nc(N)cc(N)n2)c(C)n1-c1cccc(C(F)(F)F)c1 the results were TNAP inh no acc -6, Lmaj promast 82*, HCT116 PTEN-null 53, TNAP inh hiacc -5, HCT116 bCat-KO 41 and TNAP act hi DEA 1.1.
Screening Cc1nn(CC(=O)NCc2cccnc2)c(=O)c2ccccc12 returned TNAP inh no acc -8, Lmaj promast 51*, HCT116 PTEN-null 93, TNAP inh hiacc -1, HCT116 bCat-KO 78 and TNAP act hi DEA 1.
For N#Cc1ccc(-c2cn(-c3ccccc3)c3[n+]2CCCS3)cc1 the results were TNAP inh no acc -26, Lmaj promast -6, TNAP inh hiacc -3 and TNAP act hi DEA 1.
`CC1=C(C(=O)OCc2ccccc2)C(c2ccc(C#N)cc2)NC(=O)N1CCCC(=O)O` (stereo unspecified) gave TNAP inh no acc -8, Lmaj promast -7, HCT116 PTEN-null 103, TNAP inh hiacc -7, HCT116 bCat-KO 98 and TNAP act hi DEA 1.1.
Screening O=C(CSc1nncn1-c1ccccc1)Nc1cccc(S(=O)(=O)N2CCCCC2)c1 returned TNAP inh no acc 2, Lmaj promast 63*, HCT116 PTEN-null 97, TNAP inh hiacc -5, HCT116 bCat-KO 93 and TNAP act hi DEA 1.
`CC1Oc2ccccc2N(CC(=O)c2ccc(F)cc2)C1=O` (stereo unspecified) gave TNAP inh no acc 4, Lmaj promast 3, TNAP inh hiacc -3 and TNAP act hi DEA 1.

Screening data from PubChem BioAssay.
